Tests used:
Conyza bonariensis [1] = experiment: Herbicidal activity against Conyza bonariensis (hairy fleabane) at rosette stage (BBHC14 to 15) assessed as growth inhibition measured after 21 days; type: functional
Summary of the method: (§1)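 Glyphosate-susceptible plants were grown in a growth chamber (28/18 °C day/night, 16 h photoperiod, 80% RH). Commercial glyphosate was sprayed from 50 cm in a laboratory spray chamber at rosette (BBCH 14-15), or, for C. bonariensis only, also at bolting (BBCH 32) or flowering (BBCH 55). Shoot fresh weight was taken 21 d later as % of untreated. Five replications of three plants each. ED50 came from a log-logistic regression of pooled data.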

Conyza bonariensis [2] = experiment: Herbicidal activity against Conyza bonariensis (hairy fleabane) at bolting stage (BBHC32) assessed as growth inhibition measured after 21 days; type: functional; summary of the method: as §1
Conyza bonariensis [3] = experiment: Herbicidal activity against Conyza bonariensis (hairy fleabane) at flowering stage (BBHC55) assessed as growth inhibition measured after 21 days; type: functional; summary of the method: as §1
Root [4] = experiment: Drug absorption in Conyza bonariensis (hairy fleabane) assessed as translocation in root at […] measured after 96 hr by liquid scintillation spectrometry; type: ADME
Summary of the method: (§2)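 Glyphosate-susceptible plants were grown in pots in a growth chamber (28/18 °C, 16 h photoperiod). They were treated with commercial glyphosate spiked with [14C]glyphosate (0.417 kBq μL-1; 1 g ai L-1, i.e. 200 g ai ha-1 in 200 L). Plants were harvested 96 h after treatment. Unabsorbed label was rinsed from the treated leaf with water-acetone (1:1). Plants were split into treated leaf, rest of shoot and root, and the rinsate was counted by liquid scintillation.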

Leaf [5] = experiment: Drug absorption in Conyza bonariensis (hairy fleabane) assessed as translocation in treated leaf at […] measured after 96 hr by liquid scintillation spectrometry; type: ADME; conditions: other; summary of the method: as §2
Erigeron canadensis [6] = experiment: Drug absorption in Conyza canadensis (horseweed) assessed as translocation in rest of plant at […] measured after 96 hr by liquid scintillation spectrometry; type: ADME, organism-based; conditions: in vivo; summary of the method: as §2
Conyza bonariensis [7] = experiment: Drug absorption in Conyza bonariensis (hairy fleabane) assessed as translocation in rest of plant at […] measured after 96 hr by liquid scintillation spectrometry; type: ADME, organism-based; conditions: in vivo; summary of the method: as §2
Conyza sumatrensis [8] = experiment: Herbicidal activity against Conyza sumatrensis ( tall fleabane) at rosette stage (BBHC14 to 15) assessed as growth inhibition measured after 21 days; type: functional; summary of the method: as §1
Conyza sumatrensis [9] = experiment: Drug absorption in Conyza sumatrensis (tall fleabane) assessed as translocation in rest of plant at […] measured after 96 hr by liquid scintillation spectrometry; type: ADME, organism-based; conditions: in vivo; summary of the method: as §2
Leaf [10] = experiment: Drug absorption in Conyza sumatrensis (tall fleabane) assessed as translocation in treated leaf at […] measured after 96 hr by liquid scintillation spectrometry; type: ADME; conditions: topical_or_ocular; summary of the method: as §2
[11] = Ratio of ED50 for hairy fleabane Conyza canadensis to ED50 for tall fleabane Conyza sumatrensis; type: functional
Leaf [12] = experiment: Drug absorption in Conyza canadensis (horseweed) assessed as translocation in treated leaf at […] measured after 96 hr by liquid scintillation spectrometry; type: ADME; conditions: erigeron canadensis, other; summary of the method: as §2
Root [13] = experiment: Drug absorption in Conyza sumatrensis (tall fleabane) assessed as translocation in root at […] measured after 96 hr by liquid scintillation spectrometry; type: ADME; summary of the method: as §2
Root [14] = experiment: Drug absorption in Conyza canadensis (horseweed) assessed as translocation in root at […] measured after 96 hr by liquid scintillation spectrometry; type: ADME; conditions: erigeron canadensis; summary of the method: as §2
[15] = Ratio of ED50 for hairy fleabane Conyza bonariensis to ED50 for tall fleabane Conyza sumatrensis; type: functional
Erigeron canadensis [16] = experiment: Herbicidal activity against Conyza canadensis (horseweed) at rosette stage (BBHC14 to 15) assessed as growth inhibition measured after 21 days; type: functional; summary of the method: as §1

Compound: O=C(O)CNCP(=O)(O)O [GLYPHOSATE]
- ED50 (Conyza bonariensis [1]): 15.7 gAi/ha
- ED50 (Conyza bonariensis [2]): 86.6 gAi/ha
- ED50 (Conyza bonariensis [3]): 117.5 gAi/ha
- Drug transport (Root [4]): 8.3%
- Drug transport (Leaf [5]): 85.2%
- Drug transport (Erigeron canadensis [6]): 4%
- Drug transport (Conyza bonariensis [7]): 6.4%
- ED50 (Conyza sumatrensis [8]): 2.9 gAi/ha
- Drug transport (Conyza sumatrensis [9]): 5.9%
- Drug transport (Leaf [10]): 82.4%
- Ratio ED50 [11]: 12
- Drug transport (Leaf [12]): 93%
- Drug transport (Root [13]): 11.6%
- Drug transport (Root [14]): 2.8%
- Ratio ED50 [15]: 5.4
- ED50 (Erigeron canadensis [16]): 34.9 gAi/ha

— ChEMBL document CHEMBL3046416, “Differential susceptibility to glyphosate among the Conyza weed species in Spain” (J Agric Food Chem, 2010)
